# Shown are actives, neighbours in structure and some others; about 2% of the full set was active somewhere.
# SIAE inh – blocks human sialic acid acetylesterase. Q9HAT2. SIAE FP-Rh probe binding, fluorescence polarization. inhibition, % at 9.66 µM. actives 0.69% (n = 370,000). AID 1053197;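 active = inhibition above a cutoff: mean of compounds within the control limits plus 3 SD of those, cut at about 17% in these data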;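 note: 0% = plate median of compound wells and 100% = probe without SIAE protein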
# HTRA1 inhibitor – HTRA1 (human) protease inhibition; recombinant HTRA1, FP-rhodamine activity-based probe, fluorescence polarization; inhibition, % at 5.96 µM; actives 0.5% (n = 340,000); in the data active = inhibition above about 36%;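 note: 0% = enzyme with DMSO and 100% = wells lacking enzyme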
# TCR-CD3 inh – blocks the human TCR-CD3 interaction. TAMRA-labeled TCR probe fluorescence, biochemical. inhibition, % at 9.4 µM. actives 0.37% (n = 360,000);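 note: recombinant mutant TCR 2C K166C tagged with TAMRA read by polarization; 0% = receptor in buffer alone and 100% = receptor with positive control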
# mABHD4 FP – inhibitors of mouse ABHD4 | Q8VD66 | purified mABHD4, FP-Rh probe fluorescence polarization | inhibition, % at 8.92 µM | actives 0.54% (n = 370,000) | AID 720543;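 active = inhibition exceeding the mean over every tested compound plus 3 SD, cut at about 30% in these data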;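 note: 0% = plate median of compound wells and 100% = S159A mutant with DMSO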
# Target sequence (Q8VD66 whole entry, looked up): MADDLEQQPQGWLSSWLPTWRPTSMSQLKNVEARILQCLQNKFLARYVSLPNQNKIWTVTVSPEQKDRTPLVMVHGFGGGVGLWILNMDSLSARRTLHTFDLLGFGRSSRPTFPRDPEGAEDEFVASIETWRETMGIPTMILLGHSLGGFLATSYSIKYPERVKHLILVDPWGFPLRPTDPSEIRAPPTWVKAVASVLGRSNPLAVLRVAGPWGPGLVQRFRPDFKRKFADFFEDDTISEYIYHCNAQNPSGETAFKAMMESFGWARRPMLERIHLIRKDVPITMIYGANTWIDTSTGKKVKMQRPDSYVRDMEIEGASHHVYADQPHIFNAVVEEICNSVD
#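 Assay system: Wild-type mouse ABHD4 protein | Medium: HEPES pH 7.0 buffer, 150 mM NaCl, 0.01% Pluronic F-127 | Incubation: Enzyme–compound pre-incubation 45 min, then probe 60 min, both 25 °C | Technique: Fluorescence polarization with parallel and perpendicular emission, 525/598 nm | Evaluation: % inhibition of FP-Rh probe binding versus controls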
# PAD4 inh – PAD4 (human) enzyme inhibition. Q9UM07. recombinant PAD4, RCA probe fluorescence polarization. inhibition, % at 6.36 µM. actives 0.41% (n = 330,000). AID 485272;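 active = percent inhibition above a cutoff equal to the mean of all tested compounds plus 3 SD, cut at about 15% in these data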;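 note: 0% = PAD4 with RCA probe and DMSO and 100% = probe without PAD4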
# TDP2 absorb – TDP2 (human) inhibition, absorbance primary screen. O95551. recombinant TDP2, T5PNP hydrolysis, p-nitrophenol absorbance 415 nm. inhibition, % at 12.8 µM. actives 0.34% (n = 370,000). AID 720702;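 active = inhibition above the mean of all tested compounds plus 3 SD, set per campaign, cut at about 25% in these data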;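 note: 0% = DMSO with enzyme and 100% = buffer with substrate but no TDP2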
#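 System – recombinant human TDP2 · Amount – 120 nM TDP2 per well · Buffer or medium – Mg2+-containing Tris-HCl buffer, pH 7.5 · Reagent – T5PNP substrate, 5 mM · Dosing – 12.8 µM single point, 1% DMSO · Incubation – 2 h at 37 °C · Measured by – epi absorbance · Read-out basis – percent inhibition · Benchmarks – high control without enzyme, low control DMSO plus TDP2 · Repeats – singlicate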
# HTRA1 conf – confirmation of human HTRA1 inhibitors | recombinant HTRA1, FP-rhodamine activity-based probe, fluorescence polarization | inhibition, % at 5.96 µM | AID 540248 | shares compounds with HTRA1 inhibitor | actives 66% (n = 1,600);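 active = mean inhibition over three repeats above a set limit taken from the earlier primary screen, cut at about 37% in these data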;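 note: 0% = HTRA1 with DMSO and 100% = wells lacking HTRA1; inhibitors block probe binding so polarization drops and inhibition rises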
# BSA probe FL – BSA probe counter-screen for TCR-CD3 inhibitors; shares compounds with TCR-CD3 inh; TAMRA-labeled BSA probe fluorescence counterscreen; inhibition, % at 9.4 µM; actives 10% (n = 1,200); in the data active = inhibition above about 23%;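 note: 0% = buffer low control and 100% = reference high control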
# TCR-CD3 conf – confirmation of human TCR-CD3 interaction inhibitors | actives 48% (n = 1,200) | shares compounds with TCR-CD3 inh | TAMRA-labeled TCR probe fluorescence binding assay | AID 652036 | inhibition, % at 9.4 µM
# * hit, by the source's call; · = no result given. Cut-off read from the data, not from the text of the source, unless noted: active = inhibition above about 19%; inactive = the rest.
SMILES,SIAE inh,HTRA1 inhibitor,TCR-CD3 inh,mABHD4 FP,PAD4 inh,TDP2 absorb,HTRA1 conf,BSA probe FL,TCR-CD3 conf
Cc1ccc(CNc2ccc(O)cc2)cc1,48*,60*,27*,68*,·,21,27,-1,2
Cc1c(C(=O)NNC(=O)c2ccccc2O)oc2ccc(Br)cc12,-10,41*,39*,-8,-5,0,69*,-14,24*
O=C(CCN1C(=O)/C(=C\c2ccccc2)SC1=S)NNC(=O)c1ccccc1O,-1,56*,40*,8,-6,-19,54*,-6,36*
CCOC(=O)c1ccc(N2N=C(C)/C(=C/C=C/c3ccco3)C2=O)cc1,10,7,3,5,-6,4,·,·,·
CCOc1cccc(/C=N/NC(=S)Nc2ccccc2[N+](=O)[O-])c1O,7,54*,31*,27,-5,6,51*,-4,15
S=c1[nH]nc(COc2ccccc2)n1Cc1ccccc1,6,3,-6,-2,0,6,·,·,·
C/C(=N/NC(=O)c1cc2ccccc2cc1O)C1C(=O)c2ccccc2C1=O,21*,74*,45*,49*,-7,6,53*,1,68*
O=C(N/N=C/c1cc(Br)cc(Cl)c1O)c1ccc2c(c1)OCO2,-1,42*,38*,6,1,-12,14,-6,29*
COc1ccc(-c2[nH]c(-c3ccccc3)nc2SCC(=O)NC2CCCC2)cc1,5,-7,4,10,-5,3,·,·,·
Oc1ccccc1N=Nc1ccccc1O,17,66*,19*,20,·,0,59*,-6,5
Cc1nnsc1C(=O)N/N=C/c1ccc2ccccc2c1O,6,41*,41*,5,-6,-4,55*,-23,29*
NS(=O)(=O)c1ccc(NC(=S)NCc2ccccc2Cl)cc1,-6,-4,-2,3,-1,-2,·,·,·
Cc1cc(NC(=O)CN(C)CCOc2ccccc2)ccc1Br,-5,-14,7,0,1,3,·,·,·
Cc1ccc(C(=O)Nc2nnc(CC(=O)N/N=C/c3ccc(O)c(O)c3)s2)cc1,4,48*,34*,14,-12,1,64*,-18,68*
O=C(NNC(=O)c1cc2cc(Br)ccc2oc1=O)c1ccc(O)cc1O,-8,58*,46*,27,3,-9,83*,-15,35*
O=S1(=O)N[C@H](Cc2ccccc2)COc2cc(N3CCN(Cc4ccccc4F)CC3)ccc21,-1,·,4,1,·,5,·,·,·
Cc1cc(C)nc(SCCN2CCCCC2)n1,-7,10,1,-7,2,-26,·,·,·
Cc1ccc(NC2CCCN(C(=O)C3CCCC3)C2)cc1C (centres undefined),4,0,5,3,3,-1,·,·,·
CC(C)NC(=O)Nc1ccc2c(c1)C(=O)N([C@H](C)CO)C[C@H](C)[C@@H](CN(C)S(=O)(=O)c1ccccc1)O2,-2,3,-2,0,1,3,·,·,·
CCN(C(=O)COC(=O)c1cc2c(s1)CCCC2)c1c(N)n(Cc2ccccc2)c(=O)[nH]c1=O,-3,0,-5,-8,-2,1,·,·,·
O=c1cc(-c2ccc(O)c(O)c2)oc2cc(O)cc(O)c12,3,50*,25*,26,1,-6,67*,-17,21*
Cc1ccc(-n2nc3c(=O)n(CC(=O)NCc4ccc(C)o4)nc(C)c3c2C)cc1,4,4,3,6,-1,-5,·,·,·
COc1ccc(-c2cnnc(N/N=C/c3ccc(O)c(O)c3)n2)cc1,5,60*,49*,21,-6,6,78*,-21,44*

# High-throughput results: PubChem, The Scripps Research Institute Molecular Screening Center
